# Screening results: PubChem BioAssay, several laboratories
# In the library only some 2.8% were active in any assay of this set; here they are far more common.
# MC4R antagonist: human MC4R antagonism in cAMP assay. P32245. MC4R-expressing cells, MTII-stimulated cAMP, LANCE TR-FRET. inhibition, % at 6.5 µM. 360,000 tested, 0.48% active. AID 540295;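 active means inhibition above its plate's cutoff, the mean of tested wells on that plate plus 3 SD, cut at about 29% in these data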;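 further: 0% = Melanotan II alone and 100% = Melanotan II plus saturating MCL0020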
#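 Assay system: U2OS cells stably expressing human melanocortin 4 receptor (MC4R) / Dosing: 6.5 µM / Timing: compound 30 min, challenge 1 h, detection 1 h / Measured by: Eu-cAMP/anti-cAMP TR-FRET, emission 671 nm / Replicates: singlicate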
# EBI2 block: EBI2 (human) antagonism | P32249 | EBI2 beta-arrestin recruitment, luminescence, 7a,25-OHC stimulated | inhibition, % at 5 µM | 360,000 tested, 0.81% active | AID 651636; in the data active means inhibition above about 38%;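 further: enzyme fragment complementation signal reports receptor beta-arrestin coupling in cells; 0% = agonist plus DMSO wells and 100% = wells without agonist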
# Target sequence (P32249 whole entry, looked up, the tested form may be a part): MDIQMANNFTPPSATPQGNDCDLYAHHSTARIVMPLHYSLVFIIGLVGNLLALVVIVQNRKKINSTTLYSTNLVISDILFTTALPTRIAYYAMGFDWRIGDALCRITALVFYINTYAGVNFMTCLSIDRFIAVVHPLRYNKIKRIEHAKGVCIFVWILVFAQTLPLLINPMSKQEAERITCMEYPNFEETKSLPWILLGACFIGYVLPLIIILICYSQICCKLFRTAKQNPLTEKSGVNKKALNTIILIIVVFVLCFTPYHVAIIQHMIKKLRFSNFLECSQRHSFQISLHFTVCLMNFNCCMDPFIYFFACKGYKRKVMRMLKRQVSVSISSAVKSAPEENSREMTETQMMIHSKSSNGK
# MC4R barr agon: activates human MC4R beta-arrestin recruitment; P32245; U2OS MC4R beta-arrestin complementation, luminescence; percent of melanotan II response, DMSO zero; activation, % at 8.9 µM; 360,000 tested, 0.98% active; AID 540308;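 active means activation above a per-plate cutoff, the mean activation of sample wells on that plate plus 3 SD, cut at about 8% in these data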
# HTR2A ag: activates the mouse 5-HT2A serotonin receptor. CHO-K1 mHTR2A beta-arrestin complementation, luminescence; percent of 30 µM serotonin response. activation, % at 7.6 µM. 360,000 tested, 0.66% active. AID 624169;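 active means activation above a run cutoff, the mean activation of all tested compounds plus 3 SD, cut at about 14% in these data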;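 further: 0% = plate median of compound wells and 100% = 30 µM serotonin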
# MC4R barr ag: human MC4R beta-arrestin agonism confirmation | shares compounds with MC4R barr agon | U2OS MC4R beta-arrestin recruitment, luminescence; scaled DMSO 0%, Melanotan II 100% | activation, % at 8.9 µM | 2,400 tested, 31% active;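 active means mean activation across replicates above the hit cutoff set in the earlier primary screen, cut at about 8% in these data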
# MOR-DOR barr ag: OPRM1-OPRD1 heterodimer agonism counter-screen; shares compounds with MC4R barr agon; U2OS PathHunter beta-arrestin, beta-gal luminescence; percent of deltorphin B response, DMSO zero; activation, % at 9.2 µM; 2,400 tested, 5.8% active; AID 602194;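 active means mean activation across replicates exceeds the hit threshold derived in the earlier primary screen, cut at about 18% in these data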;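 further: 100% = deltorphin B at 0.9 µM final and 0% = DMSO alone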
# * marks the source's active call; other numbers are inactive results; x = no result shown.
SMILES,MC4R antagonist,EBI2 block,MC4R barr agon,HTR2A ag,MC4R barr ag,MOR-DOR barr ag
O=C(CSc1nc2ccc(NC(=O)CSc3nnnn3Cc3ccccc3)cc2s1)Nc1ccccc1,4,-14,12*,-7,6,5
Cc1ccc(NC(=O)c2cc(S(=O)(=O)Nc3ccc(C)cc3)cs2)cc1,-3,7,9.6*,-7,13*,17
CCc1nn(CC(=O)N2CCC(C)CC2)c(=O)c2cccn12,3,8,-1,-3,x,x
COc1ccc([N+](=O)[O-])c(OC)c1C(=O)NC(=O)Nc1c(C)cccc1C,1,-1,-1,2,x,x
CCCCn1c(SCC(=O)NCc2ccco2)nc2c(sc3ccccc32)c1=O,-2,17,4,-1,x,x
COc1ccc(NC(=O)c2cc(-c3ccccn3)nc3c(C)cc(C)cc23)c(C)c1,20,-18,12*,0,3,3
COc1ccc(NC(=O)c2oc3ccccc3c2C)c(OC)c1,2,17,14*,-5,0,5
O=C(CC1c2ccccc2Oc2ccccc21)Nc1ccccc1C(F)(F)F,5,8,17*,3,4,8
Cn1cnc(S(=O)(=O)N2CCCCC2c2cc(C(=O)NCc3ccc(Cl)c(Cl)c3)no2)c1 (stereo not given),2,8,-1,1,x,x
O=C(CCCNC(=O)c1ccc(Cl)cc1)Nc1ccc(F)c(S(=O)(=O)N2CCOCC2)c1,20,-7,-1,-6,x,x
CN(Nc1cccc(Cl)c1)c1cccc(Cl)c1,-10,-1,1,-4,x,x
CCc1c(C2(O)CCCCC2)[nH]c2ccc(C#N)cc12,8,-5,11*,6,3,8
O=C(Nc1ccc(Cl)cn1)c1cc2c(s1)-c1ccccc1OC2,7,2,9.8*,6,8.3*,3
C=C(C)CN(CC)C(=O)CSc1nc(O)cc(=O)n1C1CCCC1,20,-6,-1,-2,x,x
O=c1[nH]c(Cn2nnc(-c3ccccc3)n2)nc2scc(-c3ccccc3)c12,-3,-19,12*,1,2,7
CC(/C=N/n1c(-c2ccc(Cl)cc2)n[nH]c1=S)=C\c1ccco1,10,-8,2,2,x,x
C[C@H]1CN([C@@H](C)CO)S(=O)(=O)c2ccc(C#CC3(O)CCCC3)cc2O[C@@H]1CN(C)C(=O)Cc1cccnc1,-5,4,0,-1,x,x
CCN1C(=O)/C(=C\N2CCN(c3ccc(F)cc3)CC2)SC1=S,1,-14,19*,-2,2,6
Cc1ccc(C(=O)N(Nc2nc3ccccc3s2)C(=O)c2ccc(C)cc2)cc1,8,9,25*,0,14*,6
COc1ccccc1C(=O)NNC(=O)CCCN1C(=O)/C(=C/c2cccs2)SC1=S,0,5,23*,6,7,4
Cc1ccc(C(C(=O)NC2CCCCC2)N(C(=O)Cc2c[nH]c3ccccc23)c2ccccc2)o1 (stereo not given),-6,28,12*,-6,6,10
CCOC(=O)c1oc2ccc(S(=O)(=O)N3CCC(C)CC3)cc2c1C,4,8,13*,1,-1,5
COc1ccc(Cn2c(=S)[nH]c3ccccc3c2=O)cc1,1,1,11*,-4,-3,3
Nc1nc(=O)n(C2CCCO2)cc1Br (stereo not given),-7,-3,-1,2,x,x
N#C/C(=C\c1ccc(Sc2ccccc2)o1)c1nc2ccccc2[nH]1,-3,16,12*,-2,6,8
SMILES,MC4R antagonist,EBI2 block,MC4R barr agon,HTR2A ag,MC4R barr ag,MOR-DOR barr ag
COc1cc(F)ccc1-c1cc(C(=O)NCc2cc(C(F)(F)F)cc(C(F)(F)F)c2)[nH]n1,5,22,5,9,x,x
CCOC(=O)c1sc2nc(CSc3ccccc3Cl)[nH]c(=O)c2c1C,-6,8,10*,1,3,2
O=C(COC(=O)c1sc2ccccc2c1Cl)Nc1ncc(Cl)cc1Cl,-5,-1,27*,7,-2,4
COc1ccc([C@H]2CC(=O)C=C(c3ccc(Cl)cc3C)C2)cc1,0,25,2,0,x,x
Cc1ccc(Oc2ccc(C=O)cn2)cc1,3,16,-2,0,x,x
O=C(Nc1ccc(Br)cc1)C(c1ccccc1)c1ccccc1,4,16,11*,-6,4,7
Cc1cccc(C(=O)OCC(=O)c2ccc3c(c2)OCCO3)c1O,-1,10,11*,1,3,3
CCc1nonc1NC(=O)c1oc2cc(C)c(C)cc2c1C,1,-5,12*,3,2,6
O=C(NCCOc1ccc(Cl)cc1)C(=O)NCC1CCCO1 (stereo not given),13,15,-2,-4,x,x
CSc1ccc(OC2(C)CCN(Cc3ccc(C(C)C)cc3)C2)cc1 (stereo not given),5,3,12*,3,2,6
COc1ccc(C2=Nc3ccccc3N(C(=O)c3cnccn3)C2C(=O)NC2CCCC2)cc1 (stereo not given),x,1,x,1,x,x
Cc1ccc(-n2nc3ccc(NC(=O)c4ccco4)cc3n2)cc1,20,2,1,-4,x,x
COc1ccc(-c2cc(C(=O)NCc3ccc(C(F)(F)F)cc3)[nH]n2)c(C)c1,-3,18,0,-10,x,x
COc1ccc2oc(C(=O)N3CCN(c4ncccn4)CC3)c(C)c2c1,10,12,0,3,x,x
C[C@H](CO)N1C[C@H](C)[C@H](CN(C)S(=O)(=O)c2cccs2)Oc2ncc(-c3cc4ccccc4o3)cc2C1=O,-2,34,-2,-7,x,x
COc1ccc(NC(=O)c2cc(-c3ccc(C)cc3O)n[nH]2)c(OC)c1,15,16,10*,4,-2,4
CCOc1ccc2nc(N(CCN(CC)CC)C(=O)/C=C/c3cccs3)sc2c1,5,7,0,-9,x,x
O=C(Nc1nc(-c2ccc(F)c(F)c2)cs1)c1ccc(OCC2CCCO2)cc1 (stereo not given),1,3,17*,-5,3,28*
CS(=O)(=O)N(CC(=O)N1CCCC1)c1cc(C(F)(F)F)ccc1Cl,-5,2,0,4,x,x
Cc1ccc(NC(=O)Cn2nnc(C(=O)NCc3ccc4c(c3)OCO4)c2N)cc1,-1,16,2,5,x,x
COc1cc(NC(=O)c2cccc(Br)c2)nc(OC)n1,1,10,-3,3,x,x
COc1ccc(NC(=O)c2cc(C3CCCCN3C(=O)OCc3ccccc3)on2)c(C)c1 (stereo not given),-3,11,-3,1,x,x
